# Experimental data: ChEMBL document CHEMBL1145458, “Novel vanilloid receptor-1 antagonists: 1. Conformationally restricted analogues of trans-cinnamides” (J Med Chem, 2007)
# The source made the active and inactive calls. The calls are words filed in the database; no cut-off is given here.
# What was measured:
# [1] = target: T1, Transient receptor potential cation channel subfamily V member 1 (Homo sapiens, UniProt Q8NER1); test: Agonist activity at TRPV1 expressed in CHO cells; assay type: functional, cell-based
# [2] = target: T2, Transient receptor potential cation channel subfamily V member 1 (Rattus norvegicus, UniProt O35433); test: Antagonist activity at rat TRPV1 expressed in CHO cells assessed as inhibition of acid-induced calcium influx; assay type: functional, cell-based
# Outline: (§1)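 CHO cells stably transfected with human or rat TRPV1 were preincubated with compound for 2 min at room temperature. After washout, uptake was read by scintillation counting. IC50 values come from inhibition curves, averaging at least two experiments run in triplicate.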
# [3] = target: T2, Transient receptor potential cation channel subfamily V member 1; test: Antagonist activity at rat TRPV1 expressed in CHO cells assessed as inhibition of capsaicin-induced calcium influx; assay type: functional, cell-based
# Outline: (§2)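 Human or rat TRPV1-CHO cells were preincubated with compound for 2 min at room temperature in HBSS with 0.1 mg/mL BSA and 1 mM HEPES pH 7.4. Cells were washed and radioactivity counted. IC50 is the mean of at least two experiments, triplicate per concentration, ±SEM.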
# [4] = AUC (0-infinity) in Sprague-Dawley rat at 3 mg/kg, iv; assay type: ADME, organism-based; parameters: time infinity, dose 3 mg/kg, route intravenous; details: plasma
# [5] = target: T1, Transient receptor potential cation channel subfamily V member 1; test: Antagonist activity at human TRPV1 expressed in CHO cells assessed as inhibition of capsaicin-induced calcium influx; assay type: functional, cell-based; outline: as §2
# [6] = Volume of distribution at steady state in Sprague-Dawley rat at 2 mg/kg, iv; assay type: ADME, organism-based; parameters: dose 2 mg/kg, route intravenous; details: in vivo, read-out: Vss
# Outline: (§3)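 Male Sprague-Dawley rats received a single intravenous dose of 2 mg/kg given as a solution in DMSO. Plasma AUC0-∞, clearance, Vss and t1/2 were derived. Values are means of n = 2 animals per study, or of four studies.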
# [7] = AUC (0-infinity) in Sprague-Dawley rat at 5 mg/kg, po; assay type: ADME, organism-based; parameters: time infinity, dose 5 mg/kg, route oral; details: plasma
# Outline: (§4)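 Sprague-Dawley rats were dosed orally at 5 mg/kg as a suspension in 5% Tween 80 in Oraplus. Cmax, tmax, AUC0-∞ and oral bioavailability were determined. Values are means of n = 2 animals per study, or of five studies.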
# [8] = Cmax in Sprague-Dawley rat at 5 mg/kg, po; assay type: ADME, organism-based; parameters: dose 5 mg/kg, route oral; details: in vivo; outline: as §4
# [9] = Half life in Sprague-Dawley rat at 2 mg/kg, iv; assay type: ADME, organism-based; parameters: dose 2 mg/kg, route intravenous; details: in vivo; outline: as §3
# [10] = system: Rattus norvegicus; test: Blockade of capsaicin-induced hypothermic response in Sprague-Dawley rat at 40 mg/kg, po; assay type: functional, organism-based; parameters: dose 40 mg/kg
# Outline: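 Male Sprague-Dawley rats (175–250 g) had core temperature monitored by radiotelemetry, with a 30 min baseline. Compound or vehicle was given by oral gavage in OraPlus/5% Tween-80 (5 mL/kg), at 40 mg/kg p.o., n = 8 per group. After 90 min, capsaicin 10 mg/kg or vehicle was injected intraperitoneally.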
# [11] = Bioavailability in Sprague-Dawley rat at 5 mg/kg, po; assay type: ADME, organism-based; details: in vivo; outline: as §4
# [12] = Tmax in Sprague-Dawley rat at 5 mg/kg, po; assay type: ADME, organism-based; parameters: dose 5 mg/kg, route oral; details: in vivo; outline: as §4
# [13] = AUC (0-infinity) in Sprague-Dawley rat at 2 mg/kg, iv; assay type: ADME, organism-based; parameters: time infinity, dose 2 mg/kg, route intravenous; details: plasma; outline: as §3
# [14] = target: T1, Transient receptor potential cation channel subfamily V member 1; test: Antagonist activity at human TRPV1 expressed in CHO cells assessed as inhibition of acid-induced calcium influx; assay type: functional, cell-based; outline: as §1
# [15] = Clearance in Sprague-Dawley rat at 2 mg/kg, iv; assay type: ADME, organism-based; parameters: dose 2 mg/kg, route intravenous; details: in vivo; outline: as §3
# T2 sequence (O35433 whole entry): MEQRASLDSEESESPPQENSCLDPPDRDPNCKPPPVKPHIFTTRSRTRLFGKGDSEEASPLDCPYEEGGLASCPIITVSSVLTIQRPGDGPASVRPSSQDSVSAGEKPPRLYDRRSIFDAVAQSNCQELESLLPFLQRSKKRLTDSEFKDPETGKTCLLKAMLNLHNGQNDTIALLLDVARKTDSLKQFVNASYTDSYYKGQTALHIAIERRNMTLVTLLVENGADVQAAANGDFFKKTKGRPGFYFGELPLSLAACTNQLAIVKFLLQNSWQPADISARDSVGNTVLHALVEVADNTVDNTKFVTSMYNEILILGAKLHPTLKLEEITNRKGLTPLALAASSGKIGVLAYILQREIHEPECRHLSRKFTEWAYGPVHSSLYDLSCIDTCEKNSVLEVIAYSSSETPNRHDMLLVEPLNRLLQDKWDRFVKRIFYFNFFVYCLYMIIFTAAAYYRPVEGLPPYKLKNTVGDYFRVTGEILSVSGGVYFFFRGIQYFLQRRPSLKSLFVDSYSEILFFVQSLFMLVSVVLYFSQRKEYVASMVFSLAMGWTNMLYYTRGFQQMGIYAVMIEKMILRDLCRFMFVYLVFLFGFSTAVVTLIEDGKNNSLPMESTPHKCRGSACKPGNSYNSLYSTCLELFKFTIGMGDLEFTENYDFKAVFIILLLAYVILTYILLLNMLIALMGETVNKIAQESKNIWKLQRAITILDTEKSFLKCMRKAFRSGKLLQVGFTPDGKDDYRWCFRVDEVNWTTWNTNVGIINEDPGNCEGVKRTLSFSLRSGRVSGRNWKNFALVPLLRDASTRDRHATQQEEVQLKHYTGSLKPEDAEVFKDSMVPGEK
# T1 sequence (Q8NER1 whole entry): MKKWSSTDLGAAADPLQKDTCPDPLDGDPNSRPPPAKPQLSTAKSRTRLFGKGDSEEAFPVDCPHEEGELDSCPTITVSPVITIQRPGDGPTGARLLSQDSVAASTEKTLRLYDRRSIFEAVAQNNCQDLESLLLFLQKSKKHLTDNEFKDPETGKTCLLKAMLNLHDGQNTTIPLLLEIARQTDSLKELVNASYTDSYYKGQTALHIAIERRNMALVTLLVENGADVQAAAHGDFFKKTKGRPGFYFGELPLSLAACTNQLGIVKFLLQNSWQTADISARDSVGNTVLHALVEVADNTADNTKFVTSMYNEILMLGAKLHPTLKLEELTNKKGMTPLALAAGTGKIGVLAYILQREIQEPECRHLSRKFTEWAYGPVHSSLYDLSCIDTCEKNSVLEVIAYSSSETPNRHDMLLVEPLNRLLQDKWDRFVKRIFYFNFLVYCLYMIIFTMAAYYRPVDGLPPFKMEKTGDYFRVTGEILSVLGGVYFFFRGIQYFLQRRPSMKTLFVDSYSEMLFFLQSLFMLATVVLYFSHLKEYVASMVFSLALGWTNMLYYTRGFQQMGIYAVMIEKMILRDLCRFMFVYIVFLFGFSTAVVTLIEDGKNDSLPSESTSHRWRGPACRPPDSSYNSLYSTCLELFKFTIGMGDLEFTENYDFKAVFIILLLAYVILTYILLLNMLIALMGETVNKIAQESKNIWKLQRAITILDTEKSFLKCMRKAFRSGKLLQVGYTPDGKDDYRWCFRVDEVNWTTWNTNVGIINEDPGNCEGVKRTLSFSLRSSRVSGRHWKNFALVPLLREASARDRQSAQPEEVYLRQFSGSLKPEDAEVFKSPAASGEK
Compound,EC50 [1] [µM],IC50 [2] [µM],IC50 [3] [µM],other results
CC(C)(C)c1ccc(-c2cnnc(Nc3ccc4c(c3)OCCO4)c2)cc1,> 4,> 4,0.78,
CC(C)(C)c1ccc(-c2cncc(Nc3ccc4c(c3)OCCO4)c2)cc1,> 4,> 4,1.21,
CC(C)(C)c1ccc(-c2cc(Nc3ccc4c(c3)OCCO4)cnn2)cc1,> 4,> 4,0.84,
CC(C)(C)c1ccc(-c2cccc(Nc3ccc4c(c3)OCCO4)c2)cc1,> 4,> 4,> 4,
CC(C)(C)c1ccc(-c2ncnc(Nc3ccc4c(c3)OCCO4)n2)cc1,> 4,> 4,0.76,
CC(C)(C)c1ccc(-c2cccc(Nc3ccc4c(c3)OCCO4)n2)cc1,> 4,> 4,> 4,
CC(C)(C)c1ccc(/C=C/C(=O)Nc2ccc3c(c2)OCCO3)cc1,> 4,,,AUC(0-inf) [4]: 680 ng·h/mL
FC(F)(F)c1ccc(-c2cc(Oc3ccc4cccnc4c3)ncn2)cc1,> 4,,,IC50 [5]: 0.0037 µM; Vd [6]: 3 L/kg; AUC(0-inf) [7]: 2040 ng·h/mL; Cmax [8]: 300 ng/mL; half-life [9]: 2.8 h; Activity [10]: Active; bioavailability [11]: 31%; Tmax [12]: 1.2 h; AUC(0-inf) [13]: 1590 ng·h/mL; IC50 [14]: 0.0042 µM
CC(C)(C)c1ccc(-c2ccnc(Nc3ccc4c(c3)OCCO4)c2)cc1,> 4,1.3,0.23,
FC(F)(F)c1ccc(-c2cc(Nc3ccc4c(c3)OCCO4)ncn2)cc1,> 4,1.2,0.43,IC50 [5]: 0.12 µM; IC50 [14]: 0.25 µM
CC(C)(C)c1ccc(Cc2cccn(-c3ccc4c(c3)OCCO4)c2=O)cc1,> 4,> 4,> 4,
CC(C)(C)c1ccc(-c2cncc(Nc3ccc4c(c3)OCCO4)n2)cc1,> 4,> 4,> 4,
CC(C)(C)c1ccc(-c2cc(Sc3ccc4c(c3)OCCO4)ncn2)cc1,> 4,> 4,> 4,
CC(C)(C)c1ccc(-c2cc(Oc3ccc4c(c3)OCCO4)ncn2)cc1,> 4,0.67,,
CC(C)(C)c1ccc(-c2cc(Cc3ccc4c(c3)OCCO4)ncn2)cc1,> 4,> 4,0.914,
CC(C)(C)c1ccc(-c2cc(Nc3ccc4c(c3)OCCO4)ncn2)cc1,> 4,0.68,0.12,IC50 [5]: 0.051 µM; IC50 [14]: 0.27 µM
CC(C)(C)c1ccc(-c2cc(Nc3ccc4cccnc4c3)ncn2)cc1,> 4,0.022,0.002,IC50 [5]: 0.0019 µM; Vd [6]: 3.1 L/kg; AUC(0-inf) [7]: 79 ng·h/mL; Cmax [8]: 34 ng/mL; half-life [9]: 1.6 h; bioavailability [11]: 5%; clearance [15]: 48.3 mL/min/kg; Tmax [12]: 0.5 h; AUC(0-inf) [13]: 340 ng·h/mL; IC50 [14]: 0.0069 µM
CC(C)(C)c1ccc(-c2ccnc(Nc3ccc4c(c3)OCCO4)n2)cc1,> 4,> 4,> 4,
CN(c1ccc2c(c1)OCCO2)c1cc(-c2ccc(C(C)(C)C)cc2)ncn1,> 4,2.2,> 4,
FC(F)(F)c1ccc(-c2cc(Nc3ccc4cccnc4c3)ncn2)cc1,> 4,0.0066,,IC50 [5]: 0.0006 µM; Vd [6]: 3 L/kg; AUC(0-inf) [7]: 94 ng·h/mL; Cmax [8]: 26 ng/mL; half-life [9]: 1.7 h; bioavailability [11]: 6%; clearance [15]: 51.7 mL/min/kg; Tmax [12]: 5 h; AUC(0-inf) [13]: 320 ng·h/mL; IC50 [14]: 0.0003 µM
CC(C)(C)c1ccc(-c2cc(Nc3ccc4c(c3)OCCO4)ccn2)cc1,> 4,> 4,> 4,
CC(C)(C)c1ccc(/C=C2\CCCN(c3ccc4c(c3)OCCO4)C2=O)cc1,> 4,> 4,> 4,
CC(C)(C)c1ccc(-c2nccc(Nc3ccc4c(c3)OCCO4)n2)cc1,> 4,> 4,> 4,
